Data set [1] has as its system Mycobacterium tuberculosis. Kind of data set: Antitubercular activity against Mycobacterium tuberculosis H37Rv ATCC 27294 after 28 days by two-fold serial dilution method. It counts as functional. The settings on record: for MIC: Mycobacterium tuberculosis, H37Rv ATCC 27294, 672 h. The method in brief:
(§1)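 NCCLS-recommended agar dilution run in triplicate against H37Rv ATCC 27294. Two-fold dilutions (50.0 to 0.4 µg/mL) in Middlebrook 7H11 agar with OADC. Inoculum came from fresh 7H11/OADC slants, adjusted to 1 mg/mL wet weight in 0.05% Tween 80 saline and diluted 10^-2 (~10^7 cfu/mL). 5 µL was spotted per tube, incubated at 37 °C and read at 28 days as MIC.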

Data set [2] concerns Mycobacterium tuberculosis. Kind of data set: Antitubercular activity against Mycobacterium tuberculosis clinical isolate by BACTEC 460 TB method. The data set is classed as functional.
A short description of data set [3]: Cytotoxicity against mouse RAW264.7 cells at 50 ug/ml after 72 hrs by MTT assay. The data set is classed as cell-based. The settings on record: read-out: INH. For orientation: Formazan colour is commonly taken as a measure of viable cells.
The nature of data set [4]: Therapeutic index, ratio of cytotoxicity against mouse RAW264.7 cells to antitubercular activity against Mycobacterium tuberculosis H37Rv ATCC 27294. The settings on record: read-out: TI. The data set is classed as cell-based.
For data set [5], the system named is Mycobacterium tuberculosis. Kind of data set: Antitubercular activity against Mycobacterium tuberculosis […] by microplate Alamar blue assay. It counts as functional.
The subject of data set [6] is Mycobacterium tuberculosis. Kind of data set: Antitubercular activity against Mycobacterium tuberculosis. The data set is classed as functional. The method in brief:
as §1

Data on 46 compounds can be found in ChEMBL document CHEMBL3797184, “Benzo[d]thiazol-2-yl(piperazin-1-yl)methanones as new anti-mycobacterial chemotypes: Design, synthesis, biological evaluation and 3D-QSAR studies” (Eur J Med Chem, 2016).

In brackets after ≈: the same amount, converted by molar mass. Some results are limits rather than exact numbers.

As for `CCOC(=O)c1nc2ccccc2s1`, in data set [1], the MIC (usually the lowest concentration that inhibits growth of the organism) was found to be 121 µM (≈ 25 µg/mL).
The compound `O=C(c1nc2ccccc2s1)N1CCSCC1` had an MIC in data set [1] of 94.6 µM (≈ 25 µg/mL).
Turning to `Cc1c(CN2CCN(C)CC2)cc(-c2ccc(Cl)cc2)n1-c1ccc(Cl)cc1`, in data set [2], the lowest concentration to inhibit growth (MIC) was 1.5 µg/mL (≈ 3.62 µM).
Take `O=C(c1nc2cc(Cl)ccc2s1)N1CCN(c2cnccn2)CC1`: in data set [1], the “-logMIC” value is 4.76 and the minimum inhibitory concentration (MIC) is 17.4 µM (≈ 6.25 µg/mL). Further, in data set [3], the cytotoxicity at 72 h, 50 ug/ml turned out to be 54.9%.
As to `O=C(c1nc2ccccc2s1)N1CCN(c2ccncc2)CC1`, in data set [1], the “-logMIC” value is 5.02 and the minimum inhibitory concentration (MIC) was determined as 9.63 µM (≈ 3.12 µg/mL). In addition, the cytotoxicity at 72 h, 50 ug/ml in data set [3] turned out to be 62%.
`O=C(c1nc2cc(Cl)ccc2s1)N1CCN(C(c2ccccc2)c2ccccc2)CC1`: in data set [1], the “-logMIC” value was 5.76 and the minimum inhibitory concentration (MIC) was determined as 1.74 µM (≈ 0.78 µg/mL). Moreover, the cytotoxicity at 72 h, 50 ug/ml in data set [3] is 52.9%.
On to `COc1ccc(N2CCN(C(=O)c3nc4ccccc4s3)CC2)cc1`, for which, in data set [1], the “-logMIC” value came to 4.45 and inhibition of growth (MIC) required 35.4 µM (≈ 12.5 µg/mL).
For `CC(=O)c1ccc(N2CCN(C(=O)c3nc4ccccc4s3)CC2)cc1`, in data set [1], the “-logMIC” value is given as 5.37 and the minimum inhibitory concentration (MIC) was determined as 4.27 µM (≈ 1.56 µg/mL). In data set [3], the cytotoxicity at 72 h, 50 ug/ml was found to be 62.3%.
Regarding `CCOC(=O)c1nc2cc(Cl)ccc2s1`, in data set [1], the minimum inhibitory concentration (MIC) is 12.9 µM (≈ 3.13 µg/mL). For the same compound, in data set [3], the cytotoxicity at 72 h, 50 ug/ml was determined as 37.4%.
Turning to `COc1ccccc1N1CCN(C(=O)c2nc3cc(Cl)ccc3s2)CC1`, in data set [1], the “-logMIC” value is 5.09 and the MIC amounted to 8.06 µM (≈ 3.13 µg/mL). Besides, the cytotoxicity at 72 h, 50 ug/ml in data set [3] was 63.4%.
In the case of `CC(=O)c1ccc(N2CCN(C(=O)c3nc4cc(C(F)(F)F)ccc4s3)CC2)cc1`, in data set [1], the “-logMIC” value amounted to 4.84 and 14.4 µM (≈ 6.25 µg/mL) was the least that counted as inhibitory (MIC). Further, the cytotoxicity at 72 h, 50 ug/ml in data set [3] was 30.6%.
Regarding `COc1ccccc1N1CCN(C(=O)c2nc3ccccc3s2)CC1`, in data set [1], the “-logMIC” value turned out to be 5.05 and the MIC was 8.84 µM (≈ 3.12 µg/mL). Besides, the cytotoxicity at 72 h, 50 ug/ml in data set [3] worked out at 53.4%.
`O=C(c1nc2ccccc2s1)N1CCN(c2ccccc2)CC1`: in data set [1], the “-logMIC” value is 5.32 and the MIC was found to be 4.82 µM (≈ 1.56 µg/mL). The cytotoxicity at 72 h, 50 ug/ml in data set [3] came to 67.2%.
`COc1ccccc1N1CCN(C(=O)c2nc3cc(C(F)(F)F)ccc3s2)CC1` had a minimum inhibitory concentration (MIC) in data set [1] of 59.3 µM (≈ 25 µg/mL).
`O=C(c1nc2cc(C(F)(F)F)ccc2s1)N1CCOCC1` gave a minimum inhibitory concentration (MIC) in data set [1] of 2.47 µM (≈ 0.781 µg/mL). For the same compound, in data set [4], the selectivity ratio was above 60. Further, in data set [3], the cytotoxicity at 72 h, 50 ug/ml stood at 24.6%.
`O=C(c1nc2cc(Cl)ccc2s1)N1CCOCC1` yielded a minimal inhibitory concentration (MIC) in data set [1] of 22.1 µM (≈ 6.25 µg/mL). Further, the cytotoxicity at 72 h, 50 ug/ml in data set [3] was found to be 26.1%.
Compound `CCOC(=O)c1nc2cc(C(F)(F)F)ccc2s1` gave an MIC in data set [1] of 22.7 µM (≈ 6.25 µg/mL). In data set [3], the cytotoxicity at 72 h, 50 ug/ml came out at 29.1%.
`O=C(c1nc2cc(C(F)(F)F)ccc2s1)N1CCN(c2ccccc2)CC1` yielded an MIC in data set [1] of 31.9 µM (≈ 12.5 µg/mL).
Regarding `O=C(c1nc2cc(Cl)ccc2s1)N1CCN(c2ccccc2)CC1`, in data set [1], the “-logMIC” value was 4.76 and 17.5 µM (≈ 6.25 µg/mL) was the least that counted as inhibitory (MIC). Further, the cytotoxicity at 72 h, 50 ug/ml in data set [3] was found to be 41.2%.
As for `O=C(c1nc2cc(C(F)(F)F)ccc2s1)N1CCN(c2ccncc2)CC1`, in data set [1], the “-logMIC” value is 5.1 and it took 7.96 µM (≈ 3.12 µg/mL) to inhibit growth (MIC). Also, the cytotoxicity at 72 h, 50 ug/ml in data set [3] was 17.5%.
For the compound `COc1ccc(N2CCN(C(=O)c3nc4cc(C(F)(F)F)ccc4s3)CC2)cc1`, in data set [1], the “-logMIC” value amounted to 5.13 and the minimum inhibitory concentration (MIC) is 7.42 µM (≈ 3.13 µg/mL). In addition, the cytotoxicity at 72 h, 50 ug/ml in data set [3] is 19.4%.
Taken in the same sequence, the figures for `CC(=O)c1ccc(N2CCN(C(=O)c3nc4cc(Cl)ccc4s3)CC2)cc1` were 5.41, 3.9 µM (≈ 1.56 µg/mL) and 30.8%.
On to `CN1CCN(C(=O)c2nc3cc(C(F)(F)F)ccc3s2)CC1`, for which, in data set [1], the “-logMIC” value was found to be 4.72 and the MIC was found to be 19 µM (≈ 6.25 µg/mL). For the same compound, the cytotoxicity at 72 h, 50 ug/ml in data set [3] turned out to be 12.6%.
`O=C(c1nc2cc(C(F)(F)F)ccc2s1)N1CCCCC1`: the MIC in data set [1] was found to be 39.8 µM (≈ 12.5 µg/mL).
For `CC(=O)N1CCN(C(=O)c2nc3cc(C(F)(F)F)ccc3s2)CC1`, in data set [1], the “-logMIC” value is reported as 5.36 and inhibition of growth (MIC) required 4.37 µM (≈ 1.56 µg/mL). The cytotoxicity at 72 h, 50 ug/ml in data set [3] was found to be 20.2%.
`CN1CCN(C(=O)c2nc3cc(Cl)ccc3s2)CC1` showed an MIC in data set [1] of 84.5 µM (≈ 25 µg/mL).
For the compound `O=C(c1nc2ccccc2s1)N1CCCCC1`, the lowest concentration to inhibit growth in data set [1] (MIC) was 101 µM (≈ 25 µg/mL).
Take `COc1ccc(N2CCN(C(=O)c3nc4cc(Cl)ccc4s3)CC2)cc1`: in data set [1], the “-logMIC” value amounted to 5.09 and the lowest concentration to inhibit growth (MIC) was 8.06 µM (≈ 3.13 µg/mL). Moreover, the cytotoxicity at 72 h, 50 ug/ml in data set [3] came to 42.8%.
Regarding `O=C(c1nc2cc(Cl)ccc2s1)N1CCN(c2ccncc2)CC1`, in data set [1], the “-logMIC” value came out at 4.46 and the minimum inhibitory concentration (MIC) came out at 34.8 µM (≈ 12.5 µg/mL).
For `O=C(c1nc2cc(C(F)(F)F)ccc2s1)N1CCN(c2cnccn2)CC1`, in data set [1], the “-logMIC” value is listed as 5.1 and the MIC was determined as 7.94 µM (≈ 3.12 µg/mL). The cytotoxicity at 72 h, 50 ug/ml in data set [3] was determined as 28.1%.
Turning to `CN1CCN(/N=C\c2cc(C(F)(F)F)nc3c(C(F)(F)F)cccc23)CC1`, 3.56 µg/mL (≈ 9.12 µM) was the least that counted as inhibitory in data set [5] (MIC).
On to `CC(=O)N1CCN(C(=O)c2nc3cc(Cl)ccc3s2)CC1`, for which, in data set [1], the “-logMIC” value was 4.41 and it took 38.6 µM (≈ 12.5 µg/mL) to inhibit growth (MIC).
Consider `CN1CCN(C(=O)c2nc3ccccc3s2)CC1`, for which, in data set [1], the “-logMIC” value stood at 4.92 and the MIC worked out at 12 µM (≈ 3.13 µg/mL). Also, the cytotoxicity at 72 h, 50 ug/ml in data set [3] worked out at 52.1%.
`O=C(c1nc2ccccc2s1)N1CCN(c2cnccn2)CC1`: in data set [1], the “-logMIC” value is recorded as 4.72 and the minimum inhibitory concentration (MIC) is 19.2 µM (≈ 6.25 µg/mL). The cytotoxicity at 72 h, 50 ug/ml in data set [3] came to 65.3%.
For `O=C(c1nc2ccccc2s1)N1CCN(C(c2ccccc2)c2ccccc2)CC1` the same measures were 5.72, 1.89 µM (≈ 0.782 µg/mL) and 60.7%.
In turn, `O=C(c1nc2ccccc2s1)N1CCOCC1` came in with an MIC in data set [1] of 6.28 µM (≈ 1.56 µg/mL). In addition, the cytotoxicity at 72 h, 50 ug/ml in data set [3] was determined as 36.2%.
For the compound `O=C(c1nc2cc(Cl)ccc2s1)N1CCCCC1`, in data set [1], it took 44.5 µM (≈ 12.5 µg/mL) to inhibit growth (MIC).
In turn, `O=C(c1nc2cc(C(F)(F)F)ccc2s1)N1CCN(C(c2ccccc2)c2ccccc2)CC1` returned an MIC in data set [1] of 51.9 µM (≈ 25 µg/mL).
Turning to `O=C(c1nc2cc(Cl)ccc2s1)N1CCSCC1`, inhibition of growth in data set [1] (MIC) required 20.9 µM (≈ 6.25 µg/mL). Also, the cytotoxicity at 72 h, 50 ug/ml in data set [3] stood at 62.5%.
In data set [6], `CC(C)C(NC(=O)OCC1c2ccccc2-c2ccccc21)C(=O)O/N=C1\c2ccccc2-c2c1c(N1CCN(c3ccccn3)CC1)nc1ccc(Br)cc21` (stereo not drawn) came in with an MIC of 1.47 µg/mL (≈ 1.82 µM).
Turning to `CC(=O)N1CCN(C(=O)c2nc3ccccc3s2)CC1`, in data set [1], the “-logMIC” value was found to be 5.27 and inhibition of growth (MIC) required 5.39 µM (≈ 1.56 µg/mL). For the same compound, in data set [3], the cytotoxicity at 72 h, 50 ug/ml was determined as 48.8%.
Compound `O=C(c1nc2cc(C(F)(F)F)ccc2s1)N1CCSCC1` yielded an MIC in data set [1] of 2.35 µM (≈ 0.781 µg/mL). The selectivity ratio in data set [4] is above 60. Also, the cytotoxicity at 72 h, 50 ug/ml in data set [3] turned out to be 18.1%.
In data set [1], `CC[C@@H](CO)NCCN[C@@H](CC)CO` [ETHAMBUTOL] had an MIC of 7.64 µM (≈ 1.56 µg/mL). This lies in the single-digit micromolar range.
With `NNC(=O)c1ccncc1` [ISONIAZID], 0.72 µM (≈ 0.0987 µg/mL) was the least that counted as inhibitory in data set [1] (MIC).
For `NC(=O)c1cnccn1` [PYRAZINAMIDE], the MIC in data set [1] was 50.8 µM (≈ 6.25 µg/mL).
`CO[C@H]1/C=C/O[C@@]2(C)Oc3c(C)c(O)c4c(O)c(c(/C=N/N5CCN(C)CC5)c(O)c4c3C2=O)NC(=O)/C(C)=C\C=C\[C@H](C)[C@H](O)[C@@H](C)[C@@H](O)[C@@H](C)[C@H](OC(C)=O)[C@@H]1C` [RIFAMPIN]: the minimal inhibitory concentration (MIC) in data set [1] came to 0.24 µM (≈ 0.198 µg/mL).
